Screening results (PubChem BioAssay)
proCasp3 act – activators of human procaspase-3 D3A mutant, primary screen, biochemical, absorbance, PC-3 D3A mutant, single concentration. Caspase-3 (Homo sapiens), P42574. recombinant procaspase-3 D3A, Ac-DEVD-pNA absorbance 405 nm. activation, % at 8.5 µM. 0.11% of 330,000 active. AID 463141, 2010;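 active = activation above the mean of all tested compounds plus 3 SD, cut at about 21% in these data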
Target sequence (P42574 whole entry D9A/D28A/D175A): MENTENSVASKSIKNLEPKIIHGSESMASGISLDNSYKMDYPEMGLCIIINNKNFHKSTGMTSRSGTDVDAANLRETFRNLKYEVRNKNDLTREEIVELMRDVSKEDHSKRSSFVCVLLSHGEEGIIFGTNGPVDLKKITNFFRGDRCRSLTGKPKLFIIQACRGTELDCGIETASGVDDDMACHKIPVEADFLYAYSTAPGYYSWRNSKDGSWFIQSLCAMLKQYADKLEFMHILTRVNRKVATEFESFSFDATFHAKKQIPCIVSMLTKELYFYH
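Assay system: Autoprocessing-dead procaspase-3 D3A mutant enzyme; also added: Ac-DEVD-pNA; doses: one concentration, 8.5 µM nominal, 0.8% DMSO; times: 1 h compound preincubation, 2 h substrate hydrolysis at 25 °C; technique: 405 nm absorbance of p-nitroaniline, reads at 0 and 120 min; measure: % activation between DMSO and enzyme-spiked controls; repeats: single replicate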
procasp7 counter – procaspase-7 activators, primary screen, counter-screen for procaspase-3 activator project, biochemical, absorbance, HTS, human | Caspase-7 (Homo sapiens), P55210 | recombinant procaspase-7, Ac-DEVD-pNA absorbance 405 nm; D23A/D198A/D206A triple mutant, cannot self-cleave; scale: DMSO 0, 5 µM enzyme 100 | activation, % at 8.5 µM | 0.093% of 330,000 active;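 active = percent activation above the screen-wide mean plus 3 SD, cut at about 25% in these data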
Target sequence (P55210 whole entry D23A/D198A/D206A): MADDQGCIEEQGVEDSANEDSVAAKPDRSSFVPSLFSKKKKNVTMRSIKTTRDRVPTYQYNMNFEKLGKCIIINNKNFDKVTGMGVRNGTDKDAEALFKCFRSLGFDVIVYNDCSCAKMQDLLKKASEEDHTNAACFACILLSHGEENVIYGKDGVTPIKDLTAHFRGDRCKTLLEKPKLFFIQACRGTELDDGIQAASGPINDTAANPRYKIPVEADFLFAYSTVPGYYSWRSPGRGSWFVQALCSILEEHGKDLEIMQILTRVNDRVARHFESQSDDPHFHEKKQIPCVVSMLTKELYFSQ
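Detection: p-Nitroaniline absorbance at 405 nm, read at 0 and 120 min; system: Uncleavable procaspase-7 mutant enzyme; evaluation: % activation from two-timepoint absorbance difference, scaled to controls; times: 1 h enzyme–compound preincubation and 2 h substrate reaction, both 25 °C; buffer or medium: Zinc-free HEPES pH 7.4 with 300 mM NaCl, 0.01% Triton X-100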
MsrA inh – bovine MsrA enzyme inhibitors, primary screen, biochemical, absorbance, HTS; purified bovine MsrA, absorbance read-out; Methionine sulfoxide reductase A (Bos taurus); inhibition, % at 15.5 µM; 0.75% of 360,000 active; in the data active = inhibition above about 4.5%
MsrA act – bovine MsrA enzyme activators, primary screen, biochemical, absorbance, HTS | 0.3% of 360,000 active | activation, % at 10.6 µM | purified bovine MsrA, absorbance read-out; in the data active = activation above about 7.5%
TbMetRS inhib – T. brucei MetRS inhibitors, primary screen, biochemical, luminescence | 0.4% of 360,000 active | inhibition, % at 11.9 µM | purified T. brucei MetRS, ATP depletion, Kinase-Glo luminescence | methionyl-tRNA synthetase (Trypanosoma brucei brucei);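 active = inhibition above a per-plate cutoff of the control wells' mean inhibition plus 3 SD, cut at about 5.5% in these data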
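Test system – parasite MetRS enzyme · Reagent – substrates ATP, L-methionine and bulk Escherichia coli tRNA · Doses – 11.9 µM compound single dose, 0.9% DMSO · Times – 15 min enzyme-compound preincubation, 2 h reaction, 10 min detection, 25 °C · Signal – Kinase-Glo luminescence, ATP depletion format · Controls – DMSO-only wells as low control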
MsrA activ conf – bovine MsrA activators, retest, confirmation, biochemical, absorbance, HTS; purified bovine MsrA, absorbance read-out; 12% of 1,000 active; shares compounds with MsrA act; AID 602270, 2012; activation, % at 10.6 µM; in the data active = activation above about 4%;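 note: enzyme coupled to thioredoxin and thioredoxin reductase with NADPH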
Of the large screens only hits and unclear results are named; the others gave an inactive call (follow-up assays come after a bar, where shown). Sampled rows, rich in hits. Any-hit rate of the full collection: about 1.5%.

O=C(c1ccccc1)N1CCN(C(=O)c2cc3ccccc3o2)CC1	MsrA act 7.7 | MsrA activ conf inactive
COC(=O)[C@]1(CC(C)C)NC=C(C(=O)c2ccccc2)[C@@H]1c1cccc(C(F)(F)F)c1	none (no result: proCasp3 act, procasp7 counter, MsrA act, TbMetRS inhib)
COC(=O)C1=C(C)N(Cc2ccc(C(F)(F)F)cc2)C(=NCc2cc(OC)c(OC)c(OC)c2)NC1c1cccc(Cl)c1 (centres undefined)	none (no result: proCasp3 act, procasp7 counter, MsrA act, TbMetRS inhib)
COC(=O)c1ccc(Nc2nc3ccc(C)cc3n3cnnc23)cc1	none
O=C(Nc1ccccc1Cl)N1CCN(c2ccc3nnc(-c4ccccc4)n3n2)CC1	MsrA act 17.4 (no result: MsrA inh) | MsrA activ conf inactive
Cc1ccc(C2NC(=O)c3n[nH]c(C(C)C)c32)cc1 (centres undefined)	none (no result: proCasp3 act, procasp7 counter, MsrA act, TbMetRS inhib)
CC(=O)N1CCN(c2ccc(N3CCN(Cc4ccccc4)[C@H](C)C3)c(C)c2)[C@@H](C)C1	none (no result: proCasp3 act, procasp7 counter, MsrA act, TbMetRS inhib)
O=C(Nc1cccc(C(=O)N2CCOCC2)c1)c1ccccc1	none
CCCNC(=O)/C(C#N)=C1\N=C(NC(=O)c2ccco2)c2ccccc21	none
COC1=CC(=O)c2nc(Cl)ccc2C1=O	MsrA act 11.9 (no result: proCasp3 act, procasp7 counter) | MsrA activ conf 7.5
Cn1c(N=Nc2ccccc2)nc2ccccc21	MsrA act 7.7 | MsrA activ conf inactive
COC(=O)[C@]12C[C@H](CC(=O)NCC3CCCCC3)C(=O)N(Cc3ccccc3)C1=C[C@H](C1CCCC1)O[C@@H]2C	none (no result: proCasp3 act, procasp7 counter, MsrA act, TbMetRS inhib)
Nc1ncnc2c1ncn2[C@@H]1O[C@H](C(=O)N[C@@H](CCc2ccccc2)C(=O)O)[C@@H](O)[C@H]1O	none (no result: proCasp3 act, procasp7 counter, MsrA act, TbMetRS inhib)
COc1ccc(Cl)cc1NC(=O)CN(C)CC(=O)Nc1ccc(Br)cc1	MsrA act 8.9 | MsrA activ conf inactive
CO/N=C/c1ccc(N2CCCC2)c([N+](=O)[O-])c1	MsrA act 17.2 | MsrA activ conf 5.8
O=C(NCSc1ccnc(SCNC(=O)c2ccc(F)cc2)n1)c1ccc(F)cc1	MsrA act 8.5 | MsrA activ conf inactive
COc1cc(OC)cc(C(=O)NCC2CCN(C(=O)C(=O)c3cccs3)CC2)c1	none (no result: proCasp3 act, procasp7 counter, MsrA act, TbMetRS inhib)
S=c1[nH]ccc2ccccc12	MsrA act 9.8 (no result: proCasp3 act, procasp7 counter) | MsrA activ conf inactive
COc1ccc(Cc2noc(CN(C)CCN3CCc4ccccc4C3)n2)cc1OC	none
COCCN1C(=O)c2cc(C(=O)Nc3ccc(OC)c(OC)c3)ccc2C1Nc1ccc(OC)c(OC)c1 (centres undefined)	MsrA act 12.1 | MsrA activ conf inactive
CN(CCC#N)C(=O)CSc1ncnc2sc(-c3ccccc3)cc12	none
CC1(C)CC(=O)C(C(N)=NC(=O)c2ccc([N+](=O)[O-])cc2)=C(O)C1	MsrA act 17.0 | MsrA activ conf inactive
CCC1CCc2sc(C(=O)N(C)CC(=O)Nc3cccc(OC)c3)cc2C1 (centres undefined)	MsrA act 10.7 | MsrA activ conf inactive
CC(=O)c1ccc(Nc2nc3ccc(C)cc3n3cnnc23)cc1	MsrA act 8.2 | MsrA activ conf inactive
COc1ccc2c(c1)[C@@]1(OCCC=C[C@H]1C)C(=O)N2Cc1ccc(Br)cc1	none (no result: proCasp3 act, procasp7 counter, MsrA act, TbMetRS inhib)
Cn1c(-c2sccc2OCc2ccc(Cl)cc2Cl)n[nH]c1=S	MsrA act 16.7 | MsrA activ conf inactive
O=S(=O)(NC1=NCCCCC1)c1ccc2ccccc2c1	MsrA act 9.0 | MsrA activ conf inactive
CC1CCCC(NC(=O)COC(=O)c2ccc([N+](=O)[O-])s2)C1C (centres undefined)	MsrA act 20.9 | MsrA activ conf 5.4
Cc1cccc(NC(=O)c2ccc(C(=O)c3ccccc3)cc2)n1	none
COc1ccc(NC(=O)CSCC(=O)Nc2ccc(S(=O)(=O)N3CCCCC3)cc2)cc1	none
CCOc1ccc(NC(=O)CSCc2cnn(-c3ccccc3)c2-n2cccc2)cc1	MsrA act 8.8 | MsrA activ conf inactive
O=C(COC(=O)Cc1ccccc1F)Nc1ccc2c(c1)OCCO2	MsrA act 11.4 | MsrA activ conf inactive
O=C(COc1ccc2cc(Br)ccc2c1)N1CCOCC1	MsrA act 13.1 | MsrA activ conf inactive
Cn1c(CO)cnc1SCC(=O)c1ccc(F)cc1	none
CCCCOCC1CN(CCCC)S(=O)(=O)c2c(Oc3ccc(C(C)C)cc3)cccc2O1 (centres undefined)	none (no result: proCasp3 act, procasp7 counter, MsrA act, TbMetRS inhib)
OC(c1ccccc1)(c1ccccc1)C1CCN(CCCOc2cccc(F)c2)CC1	none (no result: proCasp3 act, procasp7 counter, MsrA act, TbMetRS inhib)
CN(C)S(=O)(=O)c1ccc(Cl)c(NC(=O)COC(=O)CNS(=O)(=O)c2c(F)cccc2F)c1	MsrA act 8.8 (no result: proCasp3 act, procasp7 counter) | MsrA activ conf inactive
CCCCCn1c(=O)c2ccccc2n2c(=S)[nH]nc12	MsrA act 9.6 | MsrA activ conf inactive
Cc1cccc(NC(=O)NC(=O)c2ccccc2)n1	MsrA act 8.1 | MsrA activ conf inactive
Cc1noc(C)c1COc1ccccc1C(=O)NCCc1ccc(S(N)(=O)=O)cc1	MsrA act 7.8 | MsrA activ conf inactive
CCOC(=O)c1[nH]c2ccc(F)cc2c1NC(=O)CN1CCN(C/C=C/c2ccccc2)CC1	MsrA act 10.1 | MsrA activ conf inactive
CCCCNc1cccc2c1S(=O)(=O)N[C@H](Cc1ccccc1)CO2	none (no result: proCasp3 act, procasp7 counter, MsrA act, TbMetRS inhib)
COc1ccc(NC(=O)CSCC(=O)N(C)Cc2ccc(Cl)c(Cl)c2)cc1	MsrA act 11 | MsrA activ conf inactive
Cc1ccc2[nH]c3ccccc3c(=O)c2c1	none
O=C(N[C@H](C(=O)N1CCC[C@H]1C(=O)NCc1ccccc1)C1CCCCC1)c1ccc(Cl)cc1Cl	none (no result: proCasp3 act, procasp7 counter, MsrA act, TbMetRS inhib)
Cc1ccc(NS(=O)(=O)c2c(C)[nH]c(C)c2C(=O)N2CCCC2)cc1	none
COc1ccc(C2CC(=O)C(c3cccc(F)c3)=CN2Cc2ccccc2)cc1 (centres undefined)	none (no result: proCasp3 act, procasp7 counter, MsrA act, TbMetRS inhib)
COc1cc(C(=O)Oc2cc(C)cc(C)c2)cc(OC)c1OC	MsrA act 8.8 | MsrA activ conf inactive
Cc1ccc(OCC(=O)Nc2cc(-c3nn4c(C)nnc4s3)ccc2C)cc1	MsrA act 9.7 | MsrA activ conf inactive
Cc1cc(N2CCN(CC(C)(C)O)C[C@@H]2C)ccc1N1CCN(Cc2ccccc2)[C@@H](C)C1	none (no result: proCasp3 act, procasp7 counter, MsrA act, TbMetRS inhib)
Cc1ccc(Cn2nnc3c(=O)[nH]c(C4CCN(C(=O)Cc5cccs5)CC4)nc32)cc1	MsrA act 7.7 | MsrA activ conf inactive
